According to ChEMBL document CHEMBL1125434, “Preparation and in vitro and in vivo evaluation of quinolones with selective activity against gram-positive organisms” (1992):
Values after ≈ are worked out from the molar mass of the structure shown.

Tests used:
Assay type in all cases: functional
Enterococcus faecium = assay: In vitro minimum inhibitory concentration against Enterococcus faecium ATCC 8043 using brain-heart infusion agar
Procedure, shortened: (§1)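 Overnight cultures were grown in BHI broth at 36 °C. Twofold dilutions of a 2000 µg/mL stock were made in BHI agar, giving 200–0.005 µg/mL. Plates received about 10^4 organisms and were incubated for 18 h at 36 °C. MIC was the lowest concentration with no visible growth on the plate.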

Acinetobacter = assay: In vitro minimum inhibitory concentration against Acinetobacter CMX 669 using brain-heart infusion agar; procedure, shortened: as §1
Pseudomonas aeruginosa [1] = assay: In vitro minimum inhibitory concentration against Pseudomonas aeruginosa K799 / WT using brain-heart infusion agar; procedure, shortened: as §1
Escherichia coli = assay: In vitro minimum inhibitory concentration against Escherichia coli Juhl using brain-heart infusion agar; procedure, shortened: as §1
Staphylococcus aureus [2] = assay: In vivo antibacterial activity against Staphylococcus aureus NCTC 10649 infected mouse by oral administration
Procedure, shortened: (§2)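 Compound was given in water or in dilute NaOH diluted with water, orally or subcutaneously. The dose was split equally between 1 and 5 h post-infection. Groups were 10 mice at ≥3 dose levels. ED50 was calculated from day-6 cumulative mortality by the trimmed Logit method.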

Staphylococcus aureus [3] = assay: In vitro minimum inhibitory concentration against Staphylococcus aureus ATCC 6538P using brain-heart infusion agar; procedure, shortened: as §1
Staphylococcus aureus [4] = assay: In vitro minimum inhibitory concentration against Staphylococcus aureus A 5177 using brain-heart infusion agar; procedure, shortened: as §1
Staphylococcus aureus [5] = assay: In vitro minimum inhibitory concentration against Staphylococcus aureus CMX 553 using brain-heart infusion agar; procedure, shortened: as §1
Streptococcus agalactiae = assay: In vitro minimum inhibitory concentration against Streptococcus agalactiae CMX 508 using brain-heart infusion agar; procedure, shortened: as §1
Streptococcus equinus = assay: In vitro minimum inhibitory concentration against Streptococcus bovis A5169 using brain-heart infusion agar; procedure, shortened: as §1
Streptococcus pyogenes = assay: In vitro minimum inhibitory concentration against Streptococcus pyogenes 930 using brain-heart infusion agar; procedure, shortened: as §1
[6] = tested on: Staphylococcus epidermidis; assay: In vitro minimum inhibitory concentration against Staphylococcus epidermidis 3159 using brain-heart infusion agar; procedure, shortened: as §1
Klebsiella aerogenes = assay: In vitro minimum inhibitory concentration against Enterobacter aerogenes ATCC 13048 using brain-heart infusion agar; procedure, shortened: as §1
Staphylococcus aureus [7] = assay: In vivo antibacterial activity against Staphylococcus aureus NCTC 10649 infected mouse by subcutaneous administration; conditions: sc; procedure, shortened: as §2
Pseudomonas aeruginosa [8] = assay: In vitro minimum inhibitory concentration against Pseudomonas aeruginosa A5007 using brain-heart infusion agar; procedure, shortened: as §1
Staphylococcus aureus [9] = assay: In vitro minimum inhibitory concentration against Staphylococcus aureus NCTC 10649 using brain-heart infusion agar; procedure, shortened: as §1
Klebsiella pneumoniae = assay: In vitro minimum inhibitory concentration against Klebsiella pneumoniae 8045 using brain-heart infusion agar; procedure, shortened: as §1

SMILES | MIC (Enterococcus faecium) [µg/mL] | MIC (Acinetobacter) [µg/mL] | MIC (Pseudomonas aeruginosa [1]) [µg/mL] | MIC (Escherichia coli) [µg/mL] | MIC (Staphylococcus aureus [3]) [µg/mL] | MIC (Staphylococcus aureus [4]) [µg/mL] | MIC (Staphylococcus aureus [5]) [µg/mL] | MIC (Streptococcus agalactiae) [µg/mL] | MIC (Streptococcus equinus) [µg/mL] | MIC (Streptococcus pyogenes) [µg/mL] | MIC [6] [µg/mL] | MIC (Klebsiella aerogenes) [µg/mL] | MIC (Pseudomonas aeruginosa [8]) [µg/mL] | MIC (Staphylococcus aureus [9]) [µg/mL] | MIC (Klebsiella pneumoniae) [µg/mL] | ED50 (Staphylococcus aureus [2]) [mg/kg] | ED50 (Staphylococcus aureus [7]) [mg/kg]
CON=C1CCN(c2c(F)cc3c(=O)c(C(=O)O)cn(C4CC4)c3c2F)CC1 | 1.56 (≈ 3.99 µM) | 3.1 (≈ 7.92 µM) | > 100 | 1.56 (≈ 3.99 µM) | 0.05 (≈ 0.128 µM) | 0.1 (≈ 0.256 µM) | 0.1 (≈ 0.256 µM) | 1.56 (≈ 3.99 µM) | 3.1 (≈ 7.92 µM) | 1.56 (≈ 3.99 µM) | 0.1 (≈ 0.256 µM) | > 100 | > 100 | 0.05 (≈ 0.128 µM) | 3.1 (≈ 7.92 µM) | – | –
CON=C1CCN(c2nc3c(cc2F)c(=O)c(C(=O)O)cn3-c2ccc(F)cc2F)CC1 | 3.1 (≈ 6.94 µM) | 12.5 (≈ 28 µM) | 25 (≈ 56 µM) | 6.2 (≈ 13.9 µM) | 0.1 (≈ 0.224 µM) | 0.2 (≈ 0.448 µM) | 0.39 (≈ 0.874 µM) | 1.56 (≈ 3.49 µM) | 6.2 (≈ 13.9 µM) | 3.1 (≈ 6.94 µM) | 0.39 (≈ 0.874 µM) | 12.5 (≈ 28 µM) | 50 (≈ 112 µM) | 0.2 (≈ 0.448 µM) | 3.1 (≈ 6.94 µM) | > 12 | > 8
CO/N=C1\CCN(c2nc3c(cc2F)c(=O)c(C(=O)O)cn3C2CC2)C1 | 0.78 (≈ 2.16 µM) | 0.39 (≈ 1.08 µM) | 1.56 (≈ 4.33 µM) | 0.39 (≈ 1.08 µM) | 0.02 (≈ 0.0555 µM) | 0.05 (≈ 0.139 µM) | 0.05 (≈ 0.139 µM) | 0.78 (≈ 2.16 µM) | 1.56 (≈ 4.33 µM) | 0.78 (≈ 2.16 µM) | 0.1 (≈ 0.278 µM) | 0.78 (≈ 2.16 µM) | 3.1 (≈ 8.6 µM) | 0.02 (≈ 0.0555 µM) | 0.1 (≈ 0.278 µM) | – | –
CON=C1CCN(c2cc3c(cc2F)c(=O)c(C(=O)O)cn3-c2ccc(F)cc2F)CC1 | 3.1 (≈ 6.96 µM) | 6.2 (≈ 13.9 µM) | > 100 | 0.2 (≈ 0.449 µM) | 0.05 (≈ 0.112 µM) | 0.1 (≈ 0.225 µM) | 0.2 (≈ 0.449 µM) | 1.56 (≈ 3.5 µM) | 6.2 (≈ 13.9 µM) | 1.56 (≈ 3.5 µM) | 0.1 (≈ 0.225 µM) | > 100 | > 100 | 0.05 (≈ 0.112 µM) | 3.1 (≈ 6.96 µM) | > 12 | > 8
O=C(O)c1cn(C2CC2)c2cc(N3CCNCC3)c(F)cc2c1=O [CIPROFLOXACIN] | – | – | – | – | – | – | – | – | – | – | – | – | – | – | – | 15.5 | 1.6
NC1CCN(c2nc3c(cc2F)c(=O)c(C(=O)O)cn3-c2ccc(F)cc2F)C1 (stereo unspecified) [TOSUFLOXACIN] | 0.2 (≈ 0.495 µM) | 0.1 (≈ 0.247 µM) | 0.78 (≈ 1.93 µM) | 0.02 (≈ 0.0495 µM) | 0.02 (≈ 0.0495 µM) | 0.05 (≈ 0.124 µM) | 0.05 (≈ 0.124 µM) | 0.39 (≈ 0.965 µM) | 0.39 (≈ 0.965 µM) | 0.2 (≈ 0.495 µM) | 0.1 (≈ 0.247 µM) | 0.05 (≈ 0.124 µM) | 0.78 (≈ 1.93 µM) | – | 0.02 (≈ 0.0495 µM) | – | –

Further molecules by falling MIC (Enterococcus faecium), results first:

MIC (Enterococcus faecium) [µg/mL] | MIC (Acinetobacter) [µg/mL] | MIC (Pseudomonas aeruginosa [1]) [µg/mL] | MIC (Escherichia coli) [µg/mL] | MIC (Staphylococcus aureus [3]) [µg/mL] | MIC (Staphylococcus aureus [4]) [µg/mL] | MIC (Staphylococcus aureus [5]) [µg/mL] | MIC (Streptococcus agalactiae) [µg/mL] | MIC (Streptococcus equinus) [µg/mL] | MIC (Streptococcus pyogenes) [µg/mL] | MIC [6] [µg/mL] | MIC (Klebsiella aerogenes) [µg/mL] | MIC (Pseudomonas aeruginosa [8]) [µg/mL] | MIC (Staphylococcus aureus [9]) [µg/mL] | MIC (Klebsiella pneumoniae) [µg/mL] | SMILES | ED50 (Staphylococcus aureus [2]) [mg/kg] | ED50 (Staphylococcus aureus [7]) [mg/kg]
0.39 (≈ 0.902 µM) | 1.56 (≈ 3.61 µM) | 6.2 (≈ 14.3 µM) | 0.78 (≈ 1.8 µM) | 0.05 (≈ 0.116 µM) | 0.1 (≈ 0.231 µM) | 0.1 (≈ 0.231 µM) | 0.39 (≈ 0.902 µM) | 1.56 (≈ 3.61 µM) | 0.78 (≈ 1.8 µM) | 0.1 (≈ 0.231 µM) | 3.1 (≈ 7.17 µM) | 6.2 (≈ 14.3 µM) | 0.05 (≈ 0.116 µM) | 0.78 (≈ 1.8 µM) | CO/N=C1\CCN(c2nc3c(cc2F)c(=O)c(C(=O)O)cn3-c2ccc(F)cc2F)C1 | > 12 | 4.7
0.39 (≈ 0.904 µM) | 1.56 (≈ 3.62 µM) | 3.1 (≈ 7.19 µM) | 0.39 (≈ 0.904 µM) | 0.05 (≈ 0.116 µM) | 0.1 (≈ 0.232 µM) | 0.1 (≈ 0.232 µM) | 0.39 (≈ 0.904 µM) | 1.56 (≈ 3.62 µM) | 0.39 (≈ 0.904 µM) | 0.1 (≈ 0.232 µM) | 3.1 (≈ 7.19 µM) | 6.2 (≈ 14.4 µM) | 0.1 (≈ 0.232 µM) | 0.39 (≈ 0.904 µM) | O=C(O)c1cn(-c2ccc(F)cc2F)c2cc(N3CCC(=NO)CC3)c(F)cc2c1=O | 6 | 3.2
0.39 (≈ 0.904 µM) | 0.78 (≈ 1.81 µM) | 6.2 (≈ 14.4 µM) | 0.78 (≈ 1.81 µM) | 0.02 (≈ 0.0464 µM) | 0.05 (≈ 0.116 µM) | 0.05 (≈ 0.116 µM) | 0.39 (≈ 0.904 µM) | 1.56 (≈ 3.62 µM) | 0.39 (≈ 0.904 µM) | 0.05 (≈ 0.116 µM) | 3.1 (≈ 7.19 µM) | 6.2 (≈ 14.4 µM) | 0.05 (≈ 0.116 µM) | 0.78 (≈ 1.81 µM) | CO/N=C1/CCN(c2cc3c(cc2F)c(=O)c(C(=O)O)cn3-c2ccc(F)cc2F)C1 | – | –
0.2 (≈ 0.479 µM) | 0.39 (≈ 0.934 µM) | 1.56 (≈ 3.74 µM) | 0.2 (≈ 0.479 µM) | < 0.05 | < 0.05 | < 0.05 | 0.2 (≈ 0.479 µM) | 0.39 (≈ 0.934 µM) | 0.2 (≈ 0.479 µM) | < 0.05 | 0.78 (≈ 1.87 µM) | 3.1 (≈ 7.43 µM) | < 0.05 | 0.2 (≈ 0.479 µM) | O=C(O)c1cn(-c2ccc(F)cc2F)c2cc(N3CC/C(=N/O)C3)c(F)cc2c1=O | > 12 | 4.1
